Experimental data collected from several papers.
Each line is one published result; the experiments were not run side by side.

SMILES	test system	conditions	concentration
COc1cccc(-c2n[nH]c(SCc3ccccn3)n2)c1OC	male Sprague-Dawley rat, plasma	oral, 30 mg/kg, 2 h, single dose	9750 ng/mL
Cc1noc(C)c1Cn1cc(N2C(=O)N(Cc3cccc(O)c3)C(C)(C)C2=O)cn1	male Sprague-Dawley rat, plasma	oral, 100 mg/kg, 24 h, single dose	0 ng/mL
Cc1ccc(-c2cc(C(F)(F)F)nn2-c2ccc(S(N)(=O)=O)cc2)cc1	male Sprague-Dawley rat, plasma	oral, 20 mg/kg, 8 h	910 nM
CCc1cc(-c2noc(-c3cc(OC)nc(C4CCCC4)c3)n2)cc(C)c1OC[C@@H](O)CO	Wistar rat, plasma	oral, 3 mg/kg, 3 h, single dose	235 ng/mL
CN(C(=O)n1cnc(-c2ccc[n+]([O-])c2)c1)C1CCCCC1	Wistar rat, plasma	oral, 10 mg/kg, 8 h	278 ng/mL
CCCOc1ccc(OC)c(F)c1C(=O)c1ccc(C(=O)N[C@@H]2CNC[C@H]2NC(=O)c2ccc3[nH]ncc3c2)cc1	rat, plasma	intravenous, 559 µg, 10 min, single dose	470 ng/mL
CCOC(=O)[C@@]12C[C@@H]1[C@@H](n1ccc3c(NC)nc(C#Cc4ccc(Cl)s4)nc31)[C@H](O)[C@@H]2O	male Sprague-Dawley rat, plasma	oral, 1 mg/kg, 1 h	9.55 ng/mL
Cc1noc(C)c1Cn1cc(N2C(=O)CN(Cc3cccc(O)c3)C2=O)cn1	male Sprague-Dawley rat, plasma	oral, 100 mg/kg, 4 h	42.5 ng/mL
COc1ccc2c(=O)n(C)c(-c3ccccc3)nc2c1	male Sprague-Dawley rat, lung	oral, 30 mg/kg, 30 min	2.5 ng/mL
COc1nc(-c2cc(C)c(N[C@@H](C)c3cc(F)cc(F)c3)nn2)ccc1-n1cnc(C)c1	male Sprague-Dawley rat, CSF	oral, 50 mg/kg, 4 h, multiple doses, once daily	301 ng/mL
